What was measured:
Interstitial collagenase = biological target: T1, Interstitial collagenase (Homo sapiens, UniProt P03956); assay: Inhibitory concentration against MMP-1
T1 sequence (P03956 whole entry): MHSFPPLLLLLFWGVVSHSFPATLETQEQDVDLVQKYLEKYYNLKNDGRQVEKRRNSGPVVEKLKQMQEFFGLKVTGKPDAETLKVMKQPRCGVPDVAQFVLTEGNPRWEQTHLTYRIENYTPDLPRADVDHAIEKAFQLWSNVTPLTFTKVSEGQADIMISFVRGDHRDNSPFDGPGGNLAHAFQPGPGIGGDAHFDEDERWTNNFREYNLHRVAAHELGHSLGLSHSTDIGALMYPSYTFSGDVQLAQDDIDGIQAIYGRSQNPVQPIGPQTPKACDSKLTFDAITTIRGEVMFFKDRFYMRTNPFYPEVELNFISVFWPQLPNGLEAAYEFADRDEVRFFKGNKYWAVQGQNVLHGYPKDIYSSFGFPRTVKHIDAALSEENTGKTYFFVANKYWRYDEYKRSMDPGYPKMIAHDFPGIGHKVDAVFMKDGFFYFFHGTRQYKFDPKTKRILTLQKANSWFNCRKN

[1] = Inhibitory concentration against MMP-13
[2] = Inhibitory concentration against aggrecanase from porcine chondrocytes using [35S]-sulfate (5 mCi/ml) as radioligand and adding IL-1alpha (5 ng/ml) incubated for 10h; set-up: species or system Sus scrofa
Outline: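 Cell-based assay in porcine chondrocytes. Glycosaminoglycan chains were labelled by including [³⁵S]sulfate (5 mCi/ml) in the culture medium, and unincorporated label was washed out before aggrecan degradation was assessed.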

[3] = Half life in rat; assay type: ADME; conditions: in vivo
Outline: (§1)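 Male Sprague–Dawley rats with jugular vein catheters got an iv bolus of 5 mg/kg in glycerol formal. Jugular blood was drawn at 5, 15 and 30 min and at 1, 2, 4, 6, 8 and 24 h. Plasma was diluted with an equal volume of water, extracted with MTBE and assayed by LC–MS/MS. Parameters were derived by non-compartmental analysis.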

[4] = biological target: 72 kDa type IV collagenase (Homo sapiens, UniProt P08253); assay: Inhibitory concentration against MMP-2
Stromelysin-1 = Stromelysin-1 (Homo sapiens, UniProt P08254); assay: Inhibitory concentration against MMP-3
Cricetinae gen. sp. [5] = assay: Potent inhibition of MMP-13 induced collagen degradation in hamster knee joints; assay type: functional, Cricetulus griseus; conditions: Knee joint
[6] = biological target: Matrix metalloproteinase-14 (Homo sapiens, UniProt P50281); assay: Inhibitory concentration against MMP-14
Cell line = assay: Inhibition of IL-1 induced aggrecan degradation in human osteoarthritic cartilage; assay type: functional, cell-based; conditions: Cartilage tissue
Outline: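 Articular cartilage came from total knee replacement and was cut into 1 × 2 mm pieces. These were cultured in DMEM with 0.5% fetal bovine serum and stimulated with IL-1α (50 ng/ml) plus oncostatin M (50 ng/ml). After 48 h, released GAG in the medium was measured by DMMB; n = 2.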

[7] = Clearance in dog; assay type: ADME, organism-based, Canis lupus familiaris; conditions: plasma, read-out: Clp
Cricetinae gen. sp. [8] = assay: Potent inhibition of IL-1 induced aggrecan degradation in hamster; assay type: functional, Cricetulus griseus
[9] = biological target: Matrix metalloproteinase-9 (Homo sapiens, UniProt P14780); assay: Inhibitory concentration against MMP-9
Neutrophil collagenase = Neutrophil collagenase (Homo sapiens, UniProt P22894); assay: Inhibitory concentration against MMP-8
Bos taurus [10] = species on record: Bos taurus; assay: Inhibition of IL-1 induced collagen degradation in bovine nasal cartilage explants; assay type: functional
[11] = Clearance in rat; assay type: ADME, organism-based; conditions: plasma, read-out: Clp; outline: as §1
[12] = Half life in dog; assay type: ADME, Canis lupus familiaris; conditions: in vivo
Bos taurus [13] = species on record: Bos taurus; assay: Inhibition of IL-1 induced aggrecan degradation in bovine nasal cartilage explants; assay type: functional
Outline: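 Bovine nasal cartilage plugs (4 mm diameter and length) were cultured in serum-free DMEM with IL-1α plus inhibitor. After 48 h, samples were analysed for GAG content by the DMMB assay.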

[14] = biological target: Disintegrin and metalloproteinase domain-containing protein 17 (Rattus norvegicus, UniProt Q9Z1K9); assay: Inhibitory concentration against rat TACE
[15] = biological target: T2, A disintegrin and metalloproteinase with thrombospondin motifs 4 (Homo sapiens) (UniProt O75173); assay: Inhibitory concentration at 500 nM against aggrecanase from porcine chondrocytes using [35S]-sulfate (5 mCi/ml) as radioligand and adding IL-1alpha (5 ng/ml) incubated for 10h; conditions: Sus scrofa, target entry is the homologue from another species
T2 sequence (whole entry): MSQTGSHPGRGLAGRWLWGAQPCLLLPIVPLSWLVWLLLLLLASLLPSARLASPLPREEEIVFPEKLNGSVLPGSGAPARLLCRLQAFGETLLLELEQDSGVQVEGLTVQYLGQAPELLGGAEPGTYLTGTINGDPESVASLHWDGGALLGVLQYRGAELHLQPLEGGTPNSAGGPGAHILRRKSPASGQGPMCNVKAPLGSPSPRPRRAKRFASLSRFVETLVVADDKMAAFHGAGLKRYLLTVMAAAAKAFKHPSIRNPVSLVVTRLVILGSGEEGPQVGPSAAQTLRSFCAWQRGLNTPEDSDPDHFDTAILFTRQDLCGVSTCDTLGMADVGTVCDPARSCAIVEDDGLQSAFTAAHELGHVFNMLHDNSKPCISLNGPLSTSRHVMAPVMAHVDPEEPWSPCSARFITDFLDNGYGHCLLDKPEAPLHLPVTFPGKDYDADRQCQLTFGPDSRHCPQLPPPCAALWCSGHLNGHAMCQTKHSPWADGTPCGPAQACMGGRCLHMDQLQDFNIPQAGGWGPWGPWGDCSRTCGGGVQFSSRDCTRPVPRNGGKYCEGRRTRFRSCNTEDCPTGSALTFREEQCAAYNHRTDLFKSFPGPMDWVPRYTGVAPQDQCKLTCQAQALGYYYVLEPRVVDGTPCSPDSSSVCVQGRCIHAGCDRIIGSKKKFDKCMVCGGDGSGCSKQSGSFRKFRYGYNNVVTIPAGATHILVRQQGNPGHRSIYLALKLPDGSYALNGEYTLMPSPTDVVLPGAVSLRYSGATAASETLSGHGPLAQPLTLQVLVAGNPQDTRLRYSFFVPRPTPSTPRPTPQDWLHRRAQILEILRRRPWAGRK

Chain of Disintegrin and metalloproteinase domain-containing protein 17 (Q9Z1K9 whole entry, the tested form may be a part): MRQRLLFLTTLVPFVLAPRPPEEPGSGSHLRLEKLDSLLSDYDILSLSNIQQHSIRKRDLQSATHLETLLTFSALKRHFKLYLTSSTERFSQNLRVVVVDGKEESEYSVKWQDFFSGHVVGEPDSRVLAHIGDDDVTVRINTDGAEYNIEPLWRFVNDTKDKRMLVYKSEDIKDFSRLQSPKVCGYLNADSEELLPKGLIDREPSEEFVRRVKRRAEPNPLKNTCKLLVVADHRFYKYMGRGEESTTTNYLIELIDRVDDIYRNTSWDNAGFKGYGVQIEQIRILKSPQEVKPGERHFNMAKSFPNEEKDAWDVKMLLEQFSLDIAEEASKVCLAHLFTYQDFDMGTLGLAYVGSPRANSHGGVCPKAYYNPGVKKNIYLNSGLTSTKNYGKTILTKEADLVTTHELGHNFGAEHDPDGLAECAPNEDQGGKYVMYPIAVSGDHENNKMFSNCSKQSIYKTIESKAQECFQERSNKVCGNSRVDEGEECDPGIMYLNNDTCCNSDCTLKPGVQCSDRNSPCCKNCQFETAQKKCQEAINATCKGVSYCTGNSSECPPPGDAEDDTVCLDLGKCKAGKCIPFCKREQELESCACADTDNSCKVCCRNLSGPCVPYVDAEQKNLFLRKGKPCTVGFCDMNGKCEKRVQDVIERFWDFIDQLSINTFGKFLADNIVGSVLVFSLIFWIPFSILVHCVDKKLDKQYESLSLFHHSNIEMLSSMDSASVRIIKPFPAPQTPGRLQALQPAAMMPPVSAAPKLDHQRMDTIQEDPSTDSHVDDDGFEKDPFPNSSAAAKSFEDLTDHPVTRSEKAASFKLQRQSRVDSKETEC
Chain of Stromelysin-1 (P08254 whole entry): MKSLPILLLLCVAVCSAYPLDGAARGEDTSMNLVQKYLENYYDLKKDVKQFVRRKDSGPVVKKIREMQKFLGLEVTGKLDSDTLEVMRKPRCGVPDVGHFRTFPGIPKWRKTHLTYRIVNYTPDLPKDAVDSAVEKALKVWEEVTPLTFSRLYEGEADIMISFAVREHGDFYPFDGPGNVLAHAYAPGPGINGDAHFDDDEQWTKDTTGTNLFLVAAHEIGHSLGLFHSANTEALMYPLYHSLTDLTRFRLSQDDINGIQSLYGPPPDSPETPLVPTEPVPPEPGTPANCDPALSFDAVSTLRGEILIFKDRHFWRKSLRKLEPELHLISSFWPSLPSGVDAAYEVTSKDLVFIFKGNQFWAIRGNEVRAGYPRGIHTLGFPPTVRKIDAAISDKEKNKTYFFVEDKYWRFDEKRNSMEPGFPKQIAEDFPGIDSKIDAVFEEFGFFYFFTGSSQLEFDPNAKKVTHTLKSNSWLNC
Chain of 72 kDa type IV collagenase (P08253 whole entry): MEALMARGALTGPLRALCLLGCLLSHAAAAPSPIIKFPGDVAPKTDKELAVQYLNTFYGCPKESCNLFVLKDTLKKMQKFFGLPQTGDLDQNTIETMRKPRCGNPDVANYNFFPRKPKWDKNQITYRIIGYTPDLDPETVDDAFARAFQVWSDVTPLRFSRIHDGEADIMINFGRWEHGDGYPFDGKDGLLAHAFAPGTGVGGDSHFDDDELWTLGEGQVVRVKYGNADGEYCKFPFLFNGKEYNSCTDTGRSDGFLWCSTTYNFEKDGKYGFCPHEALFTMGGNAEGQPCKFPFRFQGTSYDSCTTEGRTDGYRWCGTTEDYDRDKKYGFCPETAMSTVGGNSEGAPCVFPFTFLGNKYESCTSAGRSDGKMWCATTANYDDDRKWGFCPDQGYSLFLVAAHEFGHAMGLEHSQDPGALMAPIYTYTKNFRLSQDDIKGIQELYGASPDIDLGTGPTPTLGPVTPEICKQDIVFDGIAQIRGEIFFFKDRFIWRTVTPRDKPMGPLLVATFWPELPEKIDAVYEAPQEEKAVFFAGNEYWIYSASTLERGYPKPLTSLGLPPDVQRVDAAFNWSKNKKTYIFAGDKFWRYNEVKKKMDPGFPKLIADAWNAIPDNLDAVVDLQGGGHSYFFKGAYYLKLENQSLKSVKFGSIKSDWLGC
Chain of Neutrophil collagenase (P22894 whole entry): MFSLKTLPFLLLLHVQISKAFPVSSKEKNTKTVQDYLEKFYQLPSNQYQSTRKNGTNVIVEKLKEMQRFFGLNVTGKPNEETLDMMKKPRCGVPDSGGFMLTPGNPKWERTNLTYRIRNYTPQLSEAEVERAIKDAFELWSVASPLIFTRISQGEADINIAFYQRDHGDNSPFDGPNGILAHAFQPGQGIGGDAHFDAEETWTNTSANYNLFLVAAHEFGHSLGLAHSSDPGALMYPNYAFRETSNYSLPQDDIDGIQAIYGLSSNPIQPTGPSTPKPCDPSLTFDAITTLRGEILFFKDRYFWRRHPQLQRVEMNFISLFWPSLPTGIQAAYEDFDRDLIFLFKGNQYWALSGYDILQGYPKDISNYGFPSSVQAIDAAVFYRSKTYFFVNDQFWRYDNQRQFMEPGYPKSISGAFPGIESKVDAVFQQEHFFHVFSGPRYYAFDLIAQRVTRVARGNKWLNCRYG
Chain of Matrix metalloproteinase-9 (P14780 whole entry): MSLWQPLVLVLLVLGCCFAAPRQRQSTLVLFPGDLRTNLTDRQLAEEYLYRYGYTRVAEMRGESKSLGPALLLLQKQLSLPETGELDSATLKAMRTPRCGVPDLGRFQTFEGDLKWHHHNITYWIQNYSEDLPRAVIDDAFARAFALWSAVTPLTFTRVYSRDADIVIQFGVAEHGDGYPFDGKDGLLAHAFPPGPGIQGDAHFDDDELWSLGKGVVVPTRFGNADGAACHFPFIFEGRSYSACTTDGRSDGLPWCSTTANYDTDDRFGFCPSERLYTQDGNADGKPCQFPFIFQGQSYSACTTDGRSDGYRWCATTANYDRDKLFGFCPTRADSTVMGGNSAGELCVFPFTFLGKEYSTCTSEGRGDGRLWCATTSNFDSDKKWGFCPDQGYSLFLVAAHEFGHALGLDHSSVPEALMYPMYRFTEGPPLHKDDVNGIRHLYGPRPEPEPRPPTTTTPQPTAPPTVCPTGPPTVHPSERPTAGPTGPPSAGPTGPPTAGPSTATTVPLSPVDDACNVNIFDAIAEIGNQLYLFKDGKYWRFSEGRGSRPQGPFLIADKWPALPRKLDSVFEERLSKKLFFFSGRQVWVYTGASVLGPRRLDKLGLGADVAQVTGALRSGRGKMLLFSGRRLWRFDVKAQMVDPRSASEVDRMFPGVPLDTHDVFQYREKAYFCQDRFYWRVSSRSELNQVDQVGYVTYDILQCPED

Compound | IC50 (Interstitial collagenase) [nM] | IC50 [1] [nM] | IC50 [2] [nM] | IC50 [14] [nM] | further results
C[C@@]1(O)CCCN(S(=O)(=O)c2ccc(OCc3ccnc(Cl)c3)cc2)[C@H]1C(=O)NO | 520 | 0.43 | 15 | – | –
C[C@@]1(O)CCCN(S(=O)(=O)c2ccc(OCc3ccc(F)cc3Cl)cc2)[C@H]1C(=O)NO | 310 | 0.9 | 1.5 | – | half-life [3]: 2 h; IC50 [4]: 4 nM; IC50 (Stromelysin-1): 5 nM; ED50 (Cricetinae gen. sp. [5]): 13 mg/kg; IC50 [6]: 83 nM; IC50 (Cell line): 6 nM; clearance [7]: 11 mL/min/kg; ED50 (Cricetinae gen. sp. [8]): 4.6 mg/kg; IC50 [9]: 11 nM; IC50 (Neutrophil collagenase): 1 nM; IC50 (Bos taurus [10]): 100 nM; clearance [11]: 13 mL/min/kg; half-life [12]: 4.6 h; IC50 (Bos taurus [13]): 10.3 nM
C[C@@]1(O)CCCN(S(=O)(=O)c2ccc(OCc3ccc(F)cc3)cc2)[C@H]1C(=O)NO (stereo in doubt; 11) | 420 | 3.7 | 120 | 14 | –
Cc1ccccc1COc1ccc(S(=O)(=O)N2CCC[C@@](C)(O)[C@@H]2C(=O)NO)cc1 | 310 | 0.65 | 6.9 | – | –
C[C@@]1(O)CCCN(S(=O)(=O)c2ccc(OCc3cnccn3)cc2)[C@H]1C(=O)NO | 1600 | 7.4 | – | – | inhibition [15]: 8%
C[C@@]1(O)CCCN(S(=O)(=O)c2ccc(OCc3cccc4ccncc34)cc2)[C@H]1C(=O)NO | 7800 | 18 | 17 | – | –
C[C@@]1(O)CCCN(S(=O)(=O)c2ccc(OCc3cccc(Cl)c3)cc2)[C@H]1C(=O)NO | 860 | 2.5 | 78 | – | –
Cc1c(F)cccc1COc1ccc(S(=O)(=O)N2CCC[C@@](C)(O)[C@@H]2C(=O)NO)cc1 | 1300 | 3.2 | 11 | 10 | –
C[C@@]1(O)CCCN(S(=O)(=O)c2ccc(OCc3cccc(F)c3)cc2)[C@H]1C(=O)NO | 340 | 1.5 | 85 | – | –
C[C@]1(O)CCCN(S(=O)(=O)c2ccc(OCc3ccc(F)cc3)cc2)[C@H]1C(=O)NO | 1100 | 6.5 | > 1000 | 11 | –
C[C@@]1(O)CCCN(S(=O)(=O)c2ccc(OCc3ccccc3Cl)cc2)[C@H]1C(=O)NO | – | 1 | 3.7 | – | –
C[C@@]1(O)CCCN(S(=O)(=O)c2ccc(OCc3ccc(F)cc3)cc2)[C@H]1C(=O)NO (stereo in doubt; 17) | 420 | – | – | 14 | –
C[C@@]1(O)CCCN(S(=O)(=O)c2ccc(OCc3ccncc3)cc2)[C@H]1C(=O)NO | 190 | 2 | – | – | inhibition [15]: 8.1%
Cc1ncccc1COc1ccc(S(=O)(=O)N2CCC[C@@](C)(O)[C@@H]2C(=O)NO)cc1 | 1600 | 1.5 | 51 | – | –
CCCC[C@]1(O)CCCN(S(=O)(=O)c2ccc(OCc3ccc(F)cc3)cc2)[C@H]1C(=O)NO | 2900 | 4.9 | 2000 | 23 | –
C[C@@]1(O)CCCN(S(=O)(=O)c2ccc(OCc3ccccc3F)cc2)[C@H]1C(=O)NO | 180 | 0.49 | 14 | – | –
CC[C@]1(O)CCCN(S(=O)(=O)c2ccc(OCc3ccc(F)cc3)cc2)[C@H]1C(=O)NO | 1100 | 3.6 | 490 | 1.7 | –
Cc1cc(F)ccc1COc1ccc(S(=O)(=O)N2CCC[C@@](C)(O)[C@@H]2C(=O)NO)cc1 | – | 2.9 | 4.7 | 15 | –
C[C@@]1(O)CCCN(S(=O)(=O)c2ccc(OCc3cccc4cccnc34)cc2)[C@H]1C(=O)NO | 120 | 4.1 | 19 | – | –
C[C@@]1(O)CCCN(S(=O)(=O)c2ccc(OCc3ccc(Cl)cc3F)cc2)[C@H]1C(=O)NO | 120 | 0.87 | 7.9 | – | –
COc1ccccc1COc1ccc(S(=O)(=O)N2CCC[C@@](C)(O)[C@@H]2C(=O)NO)cc1 | 2600 | 18 | – | – | inhibition [15]: 73%
CC[C@@]1(O)CCCN(S(=O)(=O)c2ccc(OCc3ccc(F)cc3)cc2)[C@H]1C(=O)NO | 500 | 1.6 | 500 | 18 | –
CC1(C)C[C@@H](O)CN(S(=O)(=O)c2ccc(OCc3ccc(Cl)cc3Cl)cc2)[C@H]1C(=O)NO | – | – | – | – | half-life [3]: 2 h; clearance [7]: 25 mL/min/kg; clearance [11]: 44 mL/min/kg; half-life [12]: 2 h
Cc1ccc(F)cc1COc1ccc(S(=O)(=O)N2CCC[C@@](C)(O)[C@@H]2C(=O)NO)cc1 | – | 2.5 | 15 | – | –
C[C@@]1(O)CCCN(S(=O)(=O)c2ccc(OCc3ccccc3C#N)cc2)[C@H]1C(=O)NO | 2700 | 9.7 | – | – | inhibition [15]: 55%

From ChEMBL document CHEMBL1139577, “Discovery of 3-OH-3-methylpipecolic hydroxamates: potent orally active inhibitors of aggrecanase and MMP-13” (Bioorg Med Chem Lett, 2005)
